The text below walks through data of ChEMBL document CHEMBL4513216, “Probing the Open Global Health Chemical Diversity Library for Multistage-Active Starting Points for Next-Generation Antimalarials” (ACS Infect Dis, 2020).

This data set in a line: Toxicity liver stage against HepG2, at 10uM. It is filed as cell-based. Further details: test concentration 10 uM, cell line HepG2-A16-CD81EGFP. Particulars: human, HepG2-A16-CD81EGFP cells; read-out: INHIBITION
The method, boiled down: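 Uninfected HepG2-A16-CD81EGFP cells, 3 × 10^3 per well, 1536-well, plated on prespotted compound at 10 μM final, parasite-free screening media added to match infected plates; puromycin 10 μM positive, DMSO 0.5% negative; run in parallel with 48 h PbLuc assay at 37 °C, 5% CO2; viability by CellTiter-Glo luminescence, normalized to controls.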

Molecules are shown by their SMILES.

Take `Cn1cc(CN2C[C@@H]3COC[C@]3(CNC(=O)c3ccco3)C2)cn1`: the cytotoxicity at 10 µM is -73.1%.
`NS(=O)(=O)N1CCc2ccc(NC(=O)Cc3ccccc3F)cc21`: the cytotoxicity at 10 µM worked out at 1.17%.
Turning to `Cc1nc(C2CCCN(C(=O)c3cc(C)sc3C)C2)no1` (configuration not stated), the cytotoxicity at 10 µM is 6.86%.
The value for `COCc1nc(C(=O)N2CCCC2c2c(C)nn(C)c2C)cs1` (configuration not stated) was -4.74%; that for `Cc1csc(C2(NCC(O)COC(C)C)CCCC2)n1` (configuration not stated) was 4.53%.
Regarding `Cc1cccnc1CC(C)N(C)C(=O)c1ccoc1C` (configuration not stated), the cytotoxicity at 10 µM is -12.6%.
As for `O=C(Cc1ccccc1)NCCNS(=O)(=O)C1CCCCC1`, the cytotoxicity at 10 µM was -1.95%.
With `O=C([C@H]1CCCO1)N1CC[C@H](O)[C@@H]1Cc1cccnc1`, the cytotoxicity at 10 µM is -105%.
Take `CC(C)OCCNC1(c2ccc(F)cc2)CCOCC1`: the cytotoxicity at 10 µM is -4.78%.
The value for `Fc1ccc(CN2CCOCC3(CCN(Cc4nccs4)C3)C2)cc1` (configuration not stated) was 4.23%.
As for `Cc1ccc(CN(C(=O)NCC(c2cccs2)N(C)C)C2CC2)o1` (configuration not stated), the cytotoxicity at 10 µM is -4.24%.
In the case of `COCCC(=O)N1CC2(CCN(c3ccccc3)C2)C1`, the cytotoxicity at 10 µM is 10.3%.
`CNC(=O)c1sc2ccccc2c1C1CCN(c2cc(C)nc(C)n2)C1` (configuration not stated): the cytotoxicity at 10 µM came out at 10.8%.
Next, `CC(C)CN1C[C@H]2N(c3ncccn3)CCC[C@@]2(C(=O)NCC2CC2)C1`: -94.6%; `Cc1cnc(N2CCC3(CC2)CC3CN(C)Cc2cccnc2)nc1` (configuration not stated): -0.37%; `O=C(NCc1ccc(Cl)s1)c1ccc(N2CCOC2=O)cc1`: 21.1%.
The value for `Cn1cc(Br)cc(NC(=O)CC2CCC2)c1=O` was -8.15%; that for `O=C(Cc1cccs1)NC1CCN(c2cccc(F)c2)CC1` was -24.2%; that for `Cc1ccc(C(=O)NCC(O)c2ccc(Cl)s2)c(=O)[nH]1` (configuration not stated) was -20.7%.
The value for `CC(C)c1nnc2n1CCN(C(=O)c1ccccc1OCC1CC1)C2` was 10.5%.
In the case of `CN(c1ncnc2c1cnn2C)C1CCCN(c2cccnn2)C1` (configuration not stated), the cytotoxicity at 10 µM amounted to 3.93%.
`COc1ccc(CNCc2cn(C)nc2C)cc1`: the cytotoxicity at 10 µM is -1.42%.
Next, `COc1cccc(CC(C)NC(=O)NCCc2cccnc2)c1` (configuration not stated): -11%; `CCn1nc(C)c(-c2cncn2Cc2ccccc2CN(C)C)c1C`: 12.4%; `Cc1nccn1-c1ccc(C(C)NCc2cccn2C)cc1` (configuration not stated): 8.61%.
The value for `O=c1ccc2c(n1CCN1CCCC1)CCN(c1ncccn1)CC2` was 8.33%.
Regarding `CC(C)N(CCNC(=O)c1[nH]nc2ccc(I)cc12)C(C)C`, the cytotoxicity at 10 µM was -41.1%.
Next, `Cc1ccccc1CN(CCO)Cc1ncc[nH]1`: -3.97%.
The value for `O=S(=O)(C1CC1)N1CCOC2(CCCN(c3cccc(F)c3)C2)C1` (configuration not stated) was 8.46%; that for `CCC(CO)N(Cc1ccccn1)C(=O)c1ccc(C)c(Cl)c1` (configuration not stated) was -0.054%.
With `CC(C)c1nnc(NC(=O)N(C)Cc2ccncc2)s1`, the cytotoxicity at 10 µM came to 5.28%.
The value for `CCC(C)[C@H](NC(=O)c1cc(Br)ccc1-n1cnnn1)C(=O)OC` (some centres not stated) was 2.58%; that for `CN(Cc1cnc(C(C)(C)C)nc1)Cc1nc2ccc(F)cc2[nH]1` was -12.3%; that for `CCc1ccc(OCC(O)CN2CCN(S(C)(=O)=O)CC2)cc1` (configuration not stated) was 7.07%.
For the compound `Cc1noc(CCCNC(=O)N2CCc3ccccc3C2CO)n1` (configuration not stated), the cytotoxicity at 10 µM stood at 8.69%.
Turning to `CC1(C)CNC(=O)c2nc(CCN3CCC(C(N)=O)CC3)[nH]c2C1`, the cytotoxicity at 10 µM was -1.35%.
For `COc1cc2c(cc1CN1CCc3sccc3C1C)OCCO2` (configuration not stated), the cytotoxicity at 10 µM was found to be 8.92%.
Regarding `CCn1cc(CN2CCCN(C(=O)c3sc(C)nc3C)CC2)cn1`, the cytotoxicity at 10 µM is -14.4%.
Next, `CCOC(=O)c1n[nH]cc1-c1cncn1CCCn1nc(C)cc1C`: -2.73%; `OC(CN1CCN(CC(F)F)CC1)c1ccc(Br)cc1` (configuration not stated): -9.88%.
`O=S(=O)(NCCN1CC=CC1)c1cncc(Cl)c1`: the cytotoxicity at 10 µM was -2.42%.
In the case of `COCc1ccccc1C(=O)N1CCCC1Cn1nc(C)cc1C` (configuration not stated), the cytotoxicity at 10 µM was -3.98%.
As to `CC(NS(=O)(=O)CCCC#N)c1cccc(-n2cccn2)c1` (configuration not stated), the cytotoxicity at 10 µM was 1.42%.
Take `COC(=O)c1sc2nc3c(c(C(F)(F)F)c2c1N)CN(C(C)=O)CC3`: the cytotoxicity at 10 µM is -8.18%.
As for `COc1ccc(OCCN(C)Cc2nc3c(cnn3C)c(=O)[nH]2)cc1`, the cytotoxicity at 10 µM was -4.03%.
The value for `CNc1nc(C)c(C(=O)N2CCCCC2CCN2CCOCC2)s1` (configuration not stated) was -2.06%.
Turning to `CCc1nc(NCCn2cccn2)c2c(n1)c(C)nn2C`, the cytotoxicity at 10 µM came out at 5.97%.
With `CC(=O)N1CCOCC2(C1)CN(S(C)(=O)=O)CCO2` (configuration not stated), the cytotoxicity at 10 µM was 2.84%.
On to `O=C(O)c1ccc(C2CCCN(Cc3ccc(-c4cc[nH]n4)o3)C2)cc1` (configuration not stated), for which the cytotoxicity at 10 µM was -2.43%.
Next, `O=C(CN1CCCC1c1nc2cc(F)ccc2[nH]1)NCc1ccccn1` (configuration not stated): -0.748%; `CN(C(=O)NCc1ccncc1)C1CCCN(c2ccccc2)C1=O` (configuration not stated): -8.86%; `CCSCCNC(=O)Nc1cc(C(=O)N2CCOCC2)ccc1Cl`: -55.2%.
For `Cc1nc(CN2CCC3(CCCN(Cc4cccnc4)C3)C2=O)cs1` (configuration not stated), the cytotoxicity at 10 µM came to 20.8%.
For the compound `CCn1nc(C)c(CCNC(=O)C2CCCN(C(C)=O)C2)c1C` (configuration not stated), the cytotoxicity at 10 µM was -20.8%.
For the compound `CN(C)CC1CN(C(=O)Cc2ccccc2)Cc2nccn2C1` (configuration not stated), the cytotoxicity at 10 µM was -115%.
Next, `Cc1nc(CNCc2c(C)nn(C)c2N2CCOCC2)cs1`: -7.44%.
For `Cc1cc(N2CCCN(c3ccnc(C)c3)CC2)ccn1`, the cytotoxicity at 10 µM is -0.943%.
With `c1cnc(N2CCC3(COCCN(CC4CCOCC4)C3)C2)nc1` (configuration not stated), the cytotoxicity at 10 µM is -1.56%.
With `Cc1noc(C)c1C(C)NC(=O)N1CCN(c2cccs2)CC1` (configuration not stated), the cytotoxicity at 10 µM stood at 6.43%.
With `Cn1ccnc1C1CCN(C(=O)COCC(F)(F)C(F)F)CC1`, the cytotoxicity at 10 µM is -45.2%.
Consider `Cc1cn2c(n1)CCC(NC(=O)CCC1CC1)C2` (configuration not stated), for which the cytotoxicity at 10 µM is -9.69%.
As for `COCCc1ncc(-c2c(C#N)c(N)nc3c2CCc2[nH]ccc2-3)cn1`, the cytotoxicity at 10 µM was -0.508%.
As to `Cc1nc[nH]c1CN1C[C@H]2CC[C@@H](C1)N(C(=O)CCc1cnn(C)c1)C2`, the cytotoxicity at 10 µM is -14.1%.
Next, `COC(=O)CCCn1ccnc1C(C)c1ccccc1` (configuration not stated): -6.73%.
The value for `CSc1sc2c(O)cc(=O)[nH]c2c1C(N)=O` was -2.1%; that for `CC(=O)N1CCCC(c2ccc(C(N)=O)cn2)C1` (configuration not stated) was 5.07%; that for `O=c1[nH]c2cc(S(=O)(=O)N3CCC(c4ccsc4)CC3)ccc2o1` was -9.69%.
For the compound `CC(c1ccccn1)N(C)Cc1ccc(CCC(C)(C)O)cc1` (configuration not stated), the cytotoxicity at 10 µM came out at 1.82%.
Next, `CN(C)c1cc(CNC(=O)Nc2ccc(F)cc2)ccn1`: 0.0418%.
Take `CC(=O)c1cccc(OCCCC(=O)NCC2CCCN2C)c1` (configuration not stated): the cytotoxicity at 10 µM came out at 0.71%.
The value for `CN(C)S(=O)(=O)N1CC[C@]2(O)CCN(CCCc3cccnc3)C[C@@H]2C1` was -6.55%; that for `Cn1nc(CN2CCCC2)c2c1CN(C(=O)c1cnccn1)CC2` was -147%.
With `CC(C)(O)CN1CCN(C(=O)c2ccn(-c3cccc(F)c3)n2)CC1`, the cytotoxicity at 10 µM was -3.53%.
In the case of `CS(=O)(=O)NCC1CCCN(C(=O)c2ccc(F)c(F)c2)C1` (configuration not stated), the cytotoxicity at 10 µM was -10.3%.
For the compound `CCc1cccc(OCCn2cccc(C#N)c2=O)c1`, the cytotoxicity at 10 µM worked out at 9.04%.
The value for `CN(CC(=O)N(C)C1CC1)C1CCN(c2ccc(Cl)cc2)CC1` was 0.153%; that for `CCc1nc(CCNC(=O)NC2CCC(=O)N(C)C2)sc1C` (configuration not stated) was 2.78%; that for `Cc1nc(C(=O)N2CC[C@@]3(C[C@H](NS(C)(=O)=O)CCO3)C2)cs1` was -72.9%.
Regarding `COC(=O)C(NC(=O)C(C)C)c1cc(F)ccc1F` (configuration not stated), the cytotoxicity at 10 µM is -4.53%.
As for `Cc1noc(C)c1CNCC1COCc2c(-c3ccsc3)nnn2C1` (configuration not stated), the cytotoxicity at 10 µM was determined as 5.74%.
For the compound `Cc1ccc(SC2CCCC2)c(C(=O)NCCO)c1`, the cytotoxicity at 10 µM is -45.3%.
For `CNc1cncc(C2CCCN2C(=O)c2ccc3oc(=O)n(C)c3c2)n1` (configuration not stated), the cytotoxicity at 10 µM was -1.57%.
On to `N#Cc1ccc(N2CCC(OC3CCOCC3)CC2)cc1Cl`, for which the cytotoxicity at 10 µM was 1%.
The value for `Cc1cnc2c(c1NCc1ccncc1)c(=O)n(C)c(=O)n2C` was -10.7%; that for `COCCN1CCC2(CC1)CC(NCc1ccc(C)s1)c1ccccc12` (configuration not stated) was -121%.
`CCN(CCNS(=O)(=O)C1CCOCC1)C(=O)OC(C)(C)C`: the cytotoxicity at 10 µM is -1.8%.
In the case of `O=C1CO[C@H]2CN(S(=O)(=O)c3ccccc3)C[C@H]2N1CC1CCCCC1`, the cytotoxicity at 10 µM worked out at 3.36%.
The value for `COC1C[C@@H]2CN(C(=O)Cc3ccc(C)s3)C[C@@H]2C1` (some centres not stated) was 3.53%; that for `C[C@@H]1CN(C(=O)CCCN2CCCC2)CC[C@@]1(O)C1CCOCC1` was -0.422%.
In the case of `Cc1cnn(C2CCCN(C(=O)c3ccc(-n4ccnc4)cc3)C2)c1` (configuration not stated), the cytotoxicity at 10 µM was -1.14%.
As to `Cc1ccc(-c2noc(C(C)NS(C)(=O)=O)n2)cc1` (configuration not stated), the cytotoxicity at 10 µM is -9.24%.
As to `COc1cccc(-n2nnc(C(=O)N3CCCC3)c2C)c1`, the cytotoxicity at 10 µM is -5.41%.
Next, `COc1ccc(CN2Cc3cn(C)nc3C(COCC3CC3)C2)cc1` (configuration not stated): -78.5%.
Turning to `CNc1ncccc1C(=O)N1CCN(Cc2ccc(C)cc2)C(=O)C1C` (configuration not stated), the cytotoxicity at 10 µM was determined as 5.67%.
With `Cc1cc(C)c(CNC(=O)NCC(O)COc2ccccc2)c(=O)[nH]1` (configuration not stated), the cytotoxicity at 10 µM is -5.75%.
`CCC(CO)NCc1ccc(-c2ccc(F)cc2)o1` (configuration not stated): the cytotoxicity at 10 µM was -5.67%.
Regarding `Cc1cnn(CCC(=O)N2CCCC(c3noc(C)n3)C2)c1` (configuration not stated), the cytotoxicity at 10 µM is -3.98%.
